In ChEMBL document CHEMBL4052665, “Synthesis and pharmacological evaluation of glycine amide derivatives as novel vascular adhesion protein-1 inhibitors without CYP3A4 and CYP2C19 inhibition” (Bioorg Med Chem, 2017):
pIC50: −log10 of the molar value. One block for each compound: values may come before it. Active and inactive are the calls of the source. The calls are words filed in the database; no cut-off is given here.

Key:
[1] = target: CYP2C19 (Homo sapiens, UniProt P33261); test: Inhibition of CYP2C19 in human liver microsomes assessed as residual activity at 5 uM using S-mephenytoin as substrate after 20 mins by LC-MS/MS analysis; type: ADME; conditions: probe S-mephenytoin, read-out: Activity
Chain of CYP2C19 (P33261 whole entry): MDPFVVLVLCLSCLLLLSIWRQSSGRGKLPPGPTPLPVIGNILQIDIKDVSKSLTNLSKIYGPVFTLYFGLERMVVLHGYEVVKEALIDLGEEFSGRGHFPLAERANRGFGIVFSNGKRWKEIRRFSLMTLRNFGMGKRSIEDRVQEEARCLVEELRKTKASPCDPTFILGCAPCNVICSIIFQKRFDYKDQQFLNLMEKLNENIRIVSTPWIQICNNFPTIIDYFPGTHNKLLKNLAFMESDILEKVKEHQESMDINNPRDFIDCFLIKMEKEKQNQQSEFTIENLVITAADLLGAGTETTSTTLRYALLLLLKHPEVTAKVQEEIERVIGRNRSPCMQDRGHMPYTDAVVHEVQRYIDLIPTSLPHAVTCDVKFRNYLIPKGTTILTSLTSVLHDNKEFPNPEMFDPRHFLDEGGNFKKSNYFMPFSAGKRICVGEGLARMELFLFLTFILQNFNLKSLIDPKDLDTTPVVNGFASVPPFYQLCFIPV
Outline: (§1)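 Pooled human liver microsomes (0.1 mg/mL) in 100 mM Na-K phosphate pH 7.4 with 1 mM NADPH. Test compound at 5 μM was co-incubated with a probe cocktail including midazolam (1.5 μM) and S-mephenytoin (30 μM) at 37 °C for 20 min. The reaction was stopped with 80% acetonitrile. 1'-Hydroxymidazolam (CYP3A4) and 4'-hydroxymephenytoin (CYP2C19) were measured by LC-MS/MS. Residual activity = activity with compound / vehicle activity × 100.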

[2] = target: CYP3A4 (Homo sapiens, UniProt P08684); test: Inhibition of CYP3A4 in human liver microsomes assessed as residual activity at 5 uM using midazolam as substrate after 20 mins by LC-MS/MS analysis; type: ADME; conditions: probe midazolam, read-out: Activity; outline: as §1
Chain of CYP3A4 (P08684 whole entry): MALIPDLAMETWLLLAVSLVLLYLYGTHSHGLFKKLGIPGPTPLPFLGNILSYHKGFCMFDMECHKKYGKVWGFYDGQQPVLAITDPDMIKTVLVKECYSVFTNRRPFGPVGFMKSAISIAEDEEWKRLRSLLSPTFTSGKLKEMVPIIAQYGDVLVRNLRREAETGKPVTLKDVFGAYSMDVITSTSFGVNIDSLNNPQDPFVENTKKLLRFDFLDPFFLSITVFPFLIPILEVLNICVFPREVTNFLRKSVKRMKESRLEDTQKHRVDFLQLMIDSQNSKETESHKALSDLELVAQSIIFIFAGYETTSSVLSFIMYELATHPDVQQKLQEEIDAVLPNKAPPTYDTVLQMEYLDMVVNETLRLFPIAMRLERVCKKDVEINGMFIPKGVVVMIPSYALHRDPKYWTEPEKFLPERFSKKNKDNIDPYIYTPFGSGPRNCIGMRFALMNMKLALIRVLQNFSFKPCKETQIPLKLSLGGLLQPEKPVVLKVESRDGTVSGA

[3] = Aqueous solubility of the compound in solution at pH 6.8 in presence of 15 mM sodium taurocholate; type: physicochemical; conditions: aqueous solution with 15 mM sodium taurocholate
[4] = Plasma concentration in Wistar rat at 1 mg/kg, po after 1 hr post dose by LC-MS/MS analysis; type: ADME, organism-based
Outline: (§2)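 Male Wistar rats, fasted about 18 h, dosed at 1 mg/kg iv (solution in 5% DMSO in water) or orally, n = 3. Plasma was deproteinated with acetonitrile and the compound was quantified by LC-MS/MS. Parameters came from non-compartmental analysis.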

[5] = Cmax in Wistar rat at 1 mg/kg, po by LC-MS/MS analysis; type: ADME, organism-based; design: dose 1 mg/kg, route oral; conditions: in vivo; outline: as §2
[6] = Half life in Wistar rat at 1 mg/kg, iv by LC-MS/MS analysis; type: ADME, organism-based; conditions: in vivo; outline: as §2
[7] = tested on: Rattus norvegicus; test: In vivo inhibition of VAP-1 in STZ-induced diabetic Sprague-Dawley rat assessed as reduction in proteinuria progression at 0.3 to 1 mg/kg, po for 4 weeks measured after 24 hrs by Bradford colorimetric assay; type: functional, organism-based
Outline: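 Male SD rats (6 weeks old) given STZ 65 mg/kg ip in citrate-buffered saline pH 4.5; sham rats got buffer. Groups were set by plasma glucose and body weight at day 3. Dosing was oral in 0.5% MC, 5 mL/kg, once daily for 4 weeks. 24-h metabolic-cage urine was collected in week 4 and protein measured by Bradford assay; excretion = concentration × urine volume. Mean ± SEM; Dunnett's test against STZ control.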

[8] = tested on: Rattus norvegicus; test: Inhibition of VAP-1 in Wistar rat plasma at 0.3 mg/kg, po using 14C-benzylamine as substrate preincubated for 20 mins followed by substrate addition measured after 1 hr by scintillation spectrometric analysis; type: functional
Outline: (§3)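 Male Wistar rats (n = 4) dosed orally. Tail-vein blood was taken under ether anaesthesia before dosing and at 1 or 6 h after. Plasma was kept at -80 °C. 100 μL plasma was reacted with 14C-benzylamine at 37 °C for 2 h. Non-specific activity was measured with 1 mmol/L FR299676 and subtracted. 14C-Benzaldehyde was counted by liquid scintillation. Inhibition ratio = fall from the pre-dose activity, in %.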

[9] = Total clearance in Wistar rat at 1 mg/kg, iv by LC-MS/MS analysis; type: ADME, organism-based; conditions: in vivo; outline: as §2
[10] = AUC (0 to 24 hrs) in Wistar rat at 1 mg/kg, po by LC-MS/MS analysis; type: ADME, organism-based; design: dose 1 mg/kg, time < 24 hr, route oral; conditions: in vivo; outline: as §2
[11] = tested on: Rattus norvegicus; test: In vivo inhibition of VAP-1 in STZ-induced diabetic Sprague-Dawley rat plasma at 0.3 to 1 mg/kg, po for 4 weeks measured after 24 hrs after final dose using 14C-benzylamine as substrate by scintillation spectrometric analysis; type: functional, organism-based
Outline: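 STZ-diabetic SD rats (65 mg/kg ip) dosed orally once daily for 4 weeks in 0.5% MC. Suborbital blood was taken under ether 24 h after the last dose. 50 μL plasma was reacted with 14C-benzylamine at 37 °C for 1 h, minus non-specific activity measured with 1 mmol/L FR299676. Liquid scintillation counting; mean ± SEM, Dunnett's test against STZ control.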

[12] = Aqueous solubility of the compound in solution at pH 6.8; type: physicochemical
[13] = AUC (0 to 24 hrs) in Wistar rat at 1 mg/kg, iv by LC-MS/MS analysis; type: ADME, organism-based; design: dose 1 mg/kg, time < 24 hr, route intravenous; conditions: in vivo; outline: as §2
[14] = tested on: Rattus norvegicus; test: Inhibition of VAP-1 in Wistar rat plasma at 0.3 mg/kg, po using 14C-benzylamine as substrate preincubated for 20 mins followed by substrate addition measured after 6 hr by scintillation spectrometric analysis; type: functional; outline: as §3
[15] = Volume of distribution at steady state in Wistar rat at 1 mg/kg, iv by LC-MS/MS analysis; type: ADME, organism-based; conditions: in vivo, read-out: Vdss; outline: as §2
[16] = Half life in Wistar rat at 1 mg/kg, po by LC-MS/MS analysis; type: ADME, organism-based; conditions: in vivo; outline: as §2
[17] = tested on: Rattus norvegicus; test: Inhibition of VAP-1 in Wistar rat plasma at 1 mg/kg, po using 14C-benzylamine as substrate preincubated for 20 mins followed by substrate addition measured after 1 hr by scintillation spectrometric analysis; type: functional; outline: as §3
[18] = Oral bioavailability in Wistar rat at 1 mg/kg by LC-MS/MS analysis; type: ADME, organism-based; conditions: in vivo; outline: as §2
[19] = tested on: Rattus norvegicus; test: Inhibition of VAP-1 in Wistar rat plasma at 1 mg/kg, po using 14C-benzylamine as substrate preincubated for 20 mins followed by substrate addition measured after 6 hr by scintillation spectrometric analysis; type: functional; outline: as §3
[20] = Plasma concentration in Wistar rat at 1 mg/kg, po after 6 hrs post dose by LC-MS/MS analysis; type: ADME, organism-based; outline: as §2
[21] = target: T1, Amine oxidase [copper-containing] 3 (Homo sapiens, UniProt Q16853); test: Inhibition of human VAP-1 expressed in CHO cells using 14C-benzylamine as substrate preincubated for 20 mins followed by substrate addition measured after 1 hr by scintillation spectrometric analysis; type: cell-based
T1 sequence (Q16853 whole entry): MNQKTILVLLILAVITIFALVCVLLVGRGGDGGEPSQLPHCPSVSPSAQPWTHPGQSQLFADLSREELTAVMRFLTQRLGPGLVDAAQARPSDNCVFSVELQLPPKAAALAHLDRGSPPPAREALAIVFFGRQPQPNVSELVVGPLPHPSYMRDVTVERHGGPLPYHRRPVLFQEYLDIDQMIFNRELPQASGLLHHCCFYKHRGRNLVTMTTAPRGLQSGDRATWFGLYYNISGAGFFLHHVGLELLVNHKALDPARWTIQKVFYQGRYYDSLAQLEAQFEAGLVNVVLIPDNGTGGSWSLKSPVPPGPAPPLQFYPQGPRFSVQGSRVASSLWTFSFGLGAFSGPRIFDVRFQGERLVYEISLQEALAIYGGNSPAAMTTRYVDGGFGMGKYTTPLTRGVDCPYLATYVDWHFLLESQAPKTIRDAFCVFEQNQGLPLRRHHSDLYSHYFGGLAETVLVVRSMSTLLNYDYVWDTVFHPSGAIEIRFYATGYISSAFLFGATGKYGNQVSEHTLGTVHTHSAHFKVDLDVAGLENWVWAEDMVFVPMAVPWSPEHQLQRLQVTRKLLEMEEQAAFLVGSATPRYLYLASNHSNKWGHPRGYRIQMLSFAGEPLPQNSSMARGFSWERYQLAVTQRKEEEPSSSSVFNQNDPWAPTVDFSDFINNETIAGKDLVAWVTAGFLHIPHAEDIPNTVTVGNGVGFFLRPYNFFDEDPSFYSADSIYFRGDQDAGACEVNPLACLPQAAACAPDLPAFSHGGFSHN

[22] = target: T2, Amine oxidase [copper-containing] 3 (Rattus norvegicus, UniProt O08590); test: Inhibition of rat VAP-1 expressed in CHO cells using 14C-benzylamine as substrate preincubated for 20 mins followed by substrate addition measured after 1 hr by scintillation spectrometric analysis; type: cell-based
T2 sequence (O08590 whole entry): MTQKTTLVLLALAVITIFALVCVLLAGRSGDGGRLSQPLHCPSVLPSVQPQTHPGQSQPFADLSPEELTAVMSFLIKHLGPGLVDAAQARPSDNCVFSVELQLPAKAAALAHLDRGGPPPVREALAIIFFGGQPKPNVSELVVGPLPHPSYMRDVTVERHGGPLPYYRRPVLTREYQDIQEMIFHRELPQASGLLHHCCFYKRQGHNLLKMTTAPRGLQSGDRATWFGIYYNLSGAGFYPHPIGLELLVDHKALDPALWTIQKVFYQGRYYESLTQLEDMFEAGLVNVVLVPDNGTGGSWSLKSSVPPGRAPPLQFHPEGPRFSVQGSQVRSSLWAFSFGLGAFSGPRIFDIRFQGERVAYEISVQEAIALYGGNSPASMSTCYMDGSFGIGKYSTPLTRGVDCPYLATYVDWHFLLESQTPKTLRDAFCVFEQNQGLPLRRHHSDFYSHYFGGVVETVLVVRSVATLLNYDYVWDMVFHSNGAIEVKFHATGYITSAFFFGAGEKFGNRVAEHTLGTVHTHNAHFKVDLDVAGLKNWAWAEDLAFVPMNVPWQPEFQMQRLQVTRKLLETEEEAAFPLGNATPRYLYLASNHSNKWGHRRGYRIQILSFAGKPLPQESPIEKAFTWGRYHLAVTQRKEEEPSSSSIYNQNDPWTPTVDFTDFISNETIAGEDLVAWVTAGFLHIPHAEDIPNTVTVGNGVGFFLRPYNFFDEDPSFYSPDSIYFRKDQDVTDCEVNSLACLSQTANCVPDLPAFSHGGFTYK

Compound: CN(Cc1cccc(-c2ccc(N3CCOCC3)cc2)c1)C(=O)CN
activity at 20 min, 5 µM [1]: 63% | activity at 20 min, 5 µM [2]: 57%

Compound: CN(Cc1cccc(-c2cnc(N3CCN(c4ccc(C(=O)O)cc4Cl)CC3)nc2)c1)C(=O)CN.Cl.Cl
solubility [3]: 89.6 µM | concentration at 1 h [4]: 111 ng/mL | Cmax [5]: 113 ng/mL | half-life [6]: 1.39 h | inhibition [7]: Active | inhibition in vivo at 0.3 mg/kg [8]: 64% | clearance [9]: 8.69 mL/min/kg | activity at 20 min, 5 µM [1]: 109% | AUC(0-t) at 24 h [10]: 334 ng·h/mL | inhibition [11]: Active | solubility [12]: 2.3 µM | AUC(0-t) at 24 h [13]: 1920 ng·h/mL | inhibition in vivo at 0.3 mg/kg [14]: 62% | Vd [15]: 0.386 L/kg | half-life [16]: 1.29 h | inhibition in vivo at 1 mg/kg [17]: 96% | bioavailability [18]: 17.4% | inhibition in vivo at 1 mg/kg [19]: 93% | activity at 20 min, 5 µM [2]: 98% | concentration at 6 h [20]: 7.1 ng/mL

Compound: CN(Cc1cccc(-c2cnc(N3CCN(c4ccc(C(=O)O)cc4)CC3)nc2)c1)C(=O)CN.Cl.Cl
solubility [3]: < 1 µM | pIC50 [21]: 7.62 | activity at 20 min, 5 µM [1]: 106% | pIC50 [22]: 8.00 | solubility [12]: < 1 µM | inhibition in vivo at 1 mg/kg [17]: 68% | inhibition in vivo at 1 mg/kg [19]: 60% | activity at 20 min, 5 µM [2]: 100%

Compound: CN(Cc1cccc(-c2cnc(N3CCCCC3)nc2)c1)C(=O)CN
pIC50 [21]: 6.60

Compound: CN(Cc1cccc(-c2cnc(N3CCC[C@H]3CO)nc2)c1)C(=O)CN
pIC50 [21]: 6.62

Second part, the compound after the results:

pIC50 [21]: 6.85 | activity at 20 min, 5 µM [1]: 119% | activity at 20 min, 5 µM [2]: 108%
Compound: CN(Cc1cccc(-c2cnc(N3CCC(CCC(=O)O)CC3)nc2)c1)C(=O)CN

pIC50 [21]: 6.52
Compound: CN(Cc1cccc(-c2cnc(N3CCC[C@@H]3CO)nc2)c1)C(=O)CN

pIC50 [21]: 5.77 | activity at 20 min, 5 µM [1]: 104% | activity at 20 min, 5 µM [2]: 112%
Compound: CN(Cc1cccc(-c2cnc(N3CCC(C(=O)O)CC3)nc2)c1)C(=O)CN

pIC50 [21]: 5.70 | pIC50 [22]: 6.80
Compound: CN(Cc1cccc(-c2ccc(N3CCOCC3)cc2)n1)C(=O)CN
